According to ChEMBL document CHEMBL3352121, “Modulation of Activity Profiles for Largazole-Based HDAC Inhibitors through Alteration of Prodrug Properties” (ACS Med Chem Lett, 2014):
pIC50: −log10 of the molar value.

Columns and labels:
Histone deacetylase 5 [1] = biological target: T1, Histone deacetylase 5 (Homo sapiens, UniProt Q9UQL6); assay: Inhibition of HDAC5 (unknown origin) at 1 uM incubated for 30 mins in presence of BSA and in absence of DTT by fluorescence assay
Method in brief: (§1)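 Purified-HDAC assay, single point: percent inhibition read at 1 μM, the highest concentration tested.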

[2] = Antiproliferative activity against human HCT116 cells after 48 hrs in absence of DTT by MTT assay; type: functional, cell-based; conditions: HCT-116, 48 h
Histone deacetylase 4 [3] = biological target: T2, Histone deacetylase 4 (Homo sapiens, UniProt P56524); assay: Inhibition of HDAC4 (unknown origin) incubated for 30 mins in presence of BSA and in absence of DTT by fluorescence assay
Histone deacetylase 7 = biological target: T3, Histone deacetylase 7 (Homo sapiens, UniProt Q8WUI4); assay: Inhibition of HDAC7 (unknown origin) incubated for 30 mins in presence of BSA and in absence of DTT by fluorescence assay
T3 sequence (Q8WUI4 whole entry): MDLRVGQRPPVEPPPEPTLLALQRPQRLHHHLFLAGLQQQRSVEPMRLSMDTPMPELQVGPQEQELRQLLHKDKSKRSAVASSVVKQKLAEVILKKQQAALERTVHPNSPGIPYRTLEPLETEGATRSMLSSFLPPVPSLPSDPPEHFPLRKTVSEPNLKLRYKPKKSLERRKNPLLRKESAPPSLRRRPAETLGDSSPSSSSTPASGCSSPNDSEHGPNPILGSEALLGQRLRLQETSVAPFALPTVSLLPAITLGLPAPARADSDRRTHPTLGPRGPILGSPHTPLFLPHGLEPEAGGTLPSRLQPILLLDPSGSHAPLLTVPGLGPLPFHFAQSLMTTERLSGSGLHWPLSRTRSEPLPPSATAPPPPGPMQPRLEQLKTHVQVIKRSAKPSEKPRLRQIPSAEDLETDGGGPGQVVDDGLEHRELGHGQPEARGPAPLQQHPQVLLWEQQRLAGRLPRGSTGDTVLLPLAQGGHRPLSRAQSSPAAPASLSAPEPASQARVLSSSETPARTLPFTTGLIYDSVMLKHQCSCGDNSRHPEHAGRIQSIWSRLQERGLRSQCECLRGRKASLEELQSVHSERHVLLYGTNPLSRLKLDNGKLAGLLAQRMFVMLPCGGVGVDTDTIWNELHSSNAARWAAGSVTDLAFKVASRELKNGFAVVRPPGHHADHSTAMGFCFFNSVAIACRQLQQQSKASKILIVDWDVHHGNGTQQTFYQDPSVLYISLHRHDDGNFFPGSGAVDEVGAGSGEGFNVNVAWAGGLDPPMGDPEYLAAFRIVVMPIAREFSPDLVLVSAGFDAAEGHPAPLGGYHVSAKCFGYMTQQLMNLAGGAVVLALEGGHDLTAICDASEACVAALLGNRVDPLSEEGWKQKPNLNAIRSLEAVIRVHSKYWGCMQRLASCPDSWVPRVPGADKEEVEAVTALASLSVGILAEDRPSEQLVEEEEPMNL

Histone deacetylase 5 [4] = biological target: T1, Histone deacetylase 5; assay: Inhibition of HDAC5 (unknown origin) incubated for 30 mins in presence of BSA and in absence of DTT by fluorescence assay
Histone deacetylase 9 [5] = biological target: T4, Histone deacetylase 9 (Homo sapiens, UniProt Q9UKV0); assay: Inhibition of HDAC9 (unknown origin) incubated for 30 mins in presence of BSA and in absence of DTT by fluorescence assay
[6] = biological target: T5, Histone deacetylase 7 (Homo sapiens) (UniProt Q8WUI4); assay: Inhibition of HDAC7 (unknown origin) at 1 uM incubated for 30 mins in presence of BSA and in absence of DTT by fluorescence assay; method in brief: as §1
T5 sequence (whole entry): T3 sequence (Q8WUI4 whole entry)

Histone deacetylase 4 [7] = biological target: T2, Histone deacetylase 4; assay: Inhibition of HDAC4 (unknown origin) at 1 uM incubated for 30 mins in presence of BSA and in absence of DTT by fluorescence assay; method in brief: as §1
Histone deacetylase 9 [8] = biological target: T4, Histone deacetylase 9; assay: Inhibition of HDAC9 (unknown origin) at 1 uM incubated for 30 mins in presence of BSA and in absence of DTT by fluorescence assay; method in brief: as §1

T4 sequence (Q9UKV0 whole entry): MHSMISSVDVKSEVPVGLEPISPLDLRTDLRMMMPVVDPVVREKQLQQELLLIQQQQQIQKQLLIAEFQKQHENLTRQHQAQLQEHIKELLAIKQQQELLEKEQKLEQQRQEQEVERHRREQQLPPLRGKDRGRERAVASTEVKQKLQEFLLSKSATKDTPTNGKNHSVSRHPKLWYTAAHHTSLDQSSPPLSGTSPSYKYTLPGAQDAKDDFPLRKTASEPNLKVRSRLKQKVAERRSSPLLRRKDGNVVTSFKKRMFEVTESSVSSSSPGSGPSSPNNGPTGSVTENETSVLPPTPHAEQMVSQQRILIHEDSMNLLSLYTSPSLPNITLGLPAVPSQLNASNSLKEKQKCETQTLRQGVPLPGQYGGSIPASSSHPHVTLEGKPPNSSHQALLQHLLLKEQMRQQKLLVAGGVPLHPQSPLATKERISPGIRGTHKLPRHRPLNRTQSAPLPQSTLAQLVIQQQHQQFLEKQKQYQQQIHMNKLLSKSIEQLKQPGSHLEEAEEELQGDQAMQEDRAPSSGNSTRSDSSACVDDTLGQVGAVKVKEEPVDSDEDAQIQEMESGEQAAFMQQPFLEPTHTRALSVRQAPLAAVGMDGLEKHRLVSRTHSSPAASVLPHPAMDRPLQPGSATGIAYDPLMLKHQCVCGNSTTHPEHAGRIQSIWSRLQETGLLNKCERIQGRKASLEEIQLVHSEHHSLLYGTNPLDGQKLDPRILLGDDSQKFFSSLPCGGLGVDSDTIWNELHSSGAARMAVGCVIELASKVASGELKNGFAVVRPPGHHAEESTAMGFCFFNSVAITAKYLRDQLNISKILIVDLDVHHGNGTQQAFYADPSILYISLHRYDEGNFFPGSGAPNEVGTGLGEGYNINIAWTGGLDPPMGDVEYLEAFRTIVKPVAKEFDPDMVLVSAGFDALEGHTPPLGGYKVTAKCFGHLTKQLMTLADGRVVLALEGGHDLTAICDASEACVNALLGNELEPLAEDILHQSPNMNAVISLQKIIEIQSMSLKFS
T1 sequence (Q9UQL6 whole entry): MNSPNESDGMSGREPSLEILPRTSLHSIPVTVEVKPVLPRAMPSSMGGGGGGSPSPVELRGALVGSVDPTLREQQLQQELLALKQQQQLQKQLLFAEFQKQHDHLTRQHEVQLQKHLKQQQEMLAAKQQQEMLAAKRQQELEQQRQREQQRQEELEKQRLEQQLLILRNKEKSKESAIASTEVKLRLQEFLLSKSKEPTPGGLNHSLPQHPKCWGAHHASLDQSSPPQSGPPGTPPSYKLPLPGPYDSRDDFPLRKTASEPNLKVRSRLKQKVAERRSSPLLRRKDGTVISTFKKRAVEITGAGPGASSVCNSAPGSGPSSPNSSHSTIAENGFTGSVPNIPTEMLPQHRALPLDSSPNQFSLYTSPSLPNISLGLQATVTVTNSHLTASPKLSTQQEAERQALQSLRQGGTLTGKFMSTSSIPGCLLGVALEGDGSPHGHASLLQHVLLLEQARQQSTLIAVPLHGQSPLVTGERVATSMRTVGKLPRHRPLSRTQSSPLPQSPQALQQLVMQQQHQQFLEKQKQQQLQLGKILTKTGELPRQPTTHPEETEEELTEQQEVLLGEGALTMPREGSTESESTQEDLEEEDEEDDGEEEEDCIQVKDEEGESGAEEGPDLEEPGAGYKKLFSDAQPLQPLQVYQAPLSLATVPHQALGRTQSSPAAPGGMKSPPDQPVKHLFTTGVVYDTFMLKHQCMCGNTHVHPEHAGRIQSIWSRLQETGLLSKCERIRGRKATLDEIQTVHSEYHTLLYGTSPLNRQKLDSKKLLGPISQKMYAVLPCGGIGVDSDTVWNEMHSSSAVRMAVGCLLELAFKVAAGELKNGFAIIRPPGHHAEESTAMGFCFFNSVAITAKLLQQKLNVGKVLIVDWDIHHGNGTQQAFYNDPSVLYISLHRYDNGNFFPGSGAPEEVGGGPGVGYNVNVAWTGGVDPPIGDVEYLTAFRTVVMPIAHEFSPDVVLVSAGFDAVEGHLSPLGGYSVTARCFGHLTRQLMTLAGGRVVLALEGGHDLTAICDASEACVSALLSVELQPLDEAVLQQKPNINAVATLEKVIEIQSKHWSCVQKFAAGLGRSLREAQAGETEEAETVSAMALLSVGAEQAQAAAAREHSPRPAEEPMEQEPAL
T2 sequence (P56524 whole entry): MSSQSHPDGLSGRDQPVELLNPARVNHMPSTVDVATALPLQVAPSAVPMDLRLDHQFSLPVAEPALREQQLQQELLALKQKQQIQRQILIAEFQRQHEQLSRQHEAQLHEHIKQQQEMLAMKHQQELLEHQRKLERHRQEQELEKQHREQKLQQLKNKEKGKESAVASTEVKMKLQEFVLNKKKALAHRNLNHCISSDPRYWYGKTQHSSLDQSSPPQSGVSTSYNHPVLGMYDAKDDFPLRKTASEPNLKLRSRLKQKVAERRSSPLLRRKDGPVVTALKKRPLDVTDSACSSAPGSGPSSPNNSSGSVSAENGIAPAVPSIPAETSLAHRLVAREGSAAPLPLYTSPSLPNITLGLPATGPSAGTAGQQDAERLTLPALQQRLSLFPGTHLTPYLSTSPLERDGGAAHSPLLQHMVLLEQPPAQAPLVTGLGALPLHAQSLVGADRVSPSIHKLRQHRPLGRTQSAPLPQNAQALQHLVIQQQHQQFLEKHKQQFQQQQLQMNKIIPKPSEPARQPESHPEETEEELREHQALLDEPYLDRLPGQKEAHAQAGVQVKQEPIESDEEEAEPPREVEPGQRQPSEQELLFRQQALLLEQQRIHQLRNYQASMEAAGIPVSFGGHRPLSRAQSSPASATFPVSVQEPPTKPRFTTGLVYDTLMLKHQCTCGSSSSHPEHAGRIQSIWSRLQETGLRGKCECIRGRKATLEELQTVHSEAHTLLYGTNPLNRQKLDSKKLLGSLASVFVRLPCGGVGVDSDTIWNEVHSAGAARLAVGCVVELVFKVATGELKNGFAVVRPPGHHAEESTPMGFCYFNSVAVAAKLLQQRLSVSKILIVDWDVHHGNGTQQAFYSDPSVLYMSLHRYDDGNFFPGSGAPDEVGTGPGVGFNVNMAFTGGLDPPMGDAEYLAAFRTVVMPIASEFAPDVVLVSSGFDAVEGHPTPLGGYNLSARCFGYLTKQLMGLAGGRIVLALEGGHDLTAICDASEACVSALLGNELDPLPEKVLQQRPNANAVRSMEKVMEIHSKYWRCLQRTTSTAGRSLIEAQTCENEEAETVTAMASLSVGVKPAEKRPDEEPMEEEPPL

In the case of `CC(C)[C@H]1NC(=O)[C@]2(C)CSC(=N2)c2csc(n2)CNC(=O)C[C@@H](/C=C/CCS)OC1=O` [LARGAZOLE THIOL], the inhibition (Histone deacetylase 5 [1]) was less than 20%, the pIC50 [2] was 8.23 and the IC50 (Histone deacetylase 4 [3]) was “Not Active”. For the same compound, the IC50 (Histone deacetylase 7) was “Not Active”, the IC50 (Histone deacetylase 5 [4]) was “Not Active” and the IC50 (Histone deacetylase 9 [5]) was “Not Active”. The inhibition [6] was less than 20%, the inhibition (Histone deacetylase 4 [7]) was less than 20% and the inhibition (Histone deacetylase 9 [8]) was less than 20%.
